Screening data: PubChem BioAssay, Sanford-Burnham Center for Chemical Genomics
This is a sample that favours compounds with a hit; in the whole collection about 1.4% have one here.
MT1-MMP act inh – blockers of MT1-MMP proenzyme processing, primary screen, HT1080 RFP-PRO-GFP cells, GFP/RFP fluorescence | GFP/RFP ratio change, % at 20 µM | GFP/RFP ratio fluorescence, overnight; percent of plate control window, DMSO zero | 360,000 compounds, 0.061% hits | AID 651647, 2012;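 active = GFP/RFP ratio change of at least 30% with cell ATP level not reduced by more than half and red fluorescence within 50% of control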
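Assay system: HT1080 RFP-PRO-GFP cells | Dosing: 20 µM single dose, 1% DMSO | Incubation: Cells overnight before dosing, compound overnight, 37 °C, 5% CO2 | Evaluation: GFP/RFP fluorescence ratio | Control set: DMSO-only wells and HT1080 RFP-L50D-GFP cell wells as references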
CendR NRP1 mod – modulators of CendR peptide binding to NRP-1, primary screen, biochemical, fluorescence polarization, uHTS. Neuropilin-1 (Homo sapiens), O14786. 360,000 compounds, 0.85% hits. FAM-RPARPAR peptide binding to NRP-1. inhibition, % at 25 µM;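 active = inhibition or corrected inhibition above about 18%, plus a signal ratio from 0.5 to 1.5, limit read from the data, passing the limit was not always enough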
SKN-1 block – suppressors of acrylamide-induced Pgst-4::GFP reporter in worms, primary screen, SKN-1 inhibitor project, whole organism, uHTS, GFP/RFP fluorescence ratio, strain VP596; C. elegans VP596 Pgst-4::GFP/RFP ratio, 24 h; inhibition, % at 21.8 µM; 360,000 compounds, 0.49% hits;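 active = interference check ratio from 0.5 to 1.5 plus GFP to RFP signal ratio inhibition reaching or exceeding a fixed threshold, cut at about 30% in these data, passing the limit was not always enough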
hiPSC survival – enhancers of single-cell hiPSC survival, primary screen, ATPlite luminescence | survival enhancement, % at 20 µM | 100% = ROCK inhibitor wells, 0% = DMSO | AID 602274, 2012 | 360,000 compounds, 0.044% hits; in the data active = survival enhancement above about 18%;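 also: cells exposed to compounds for 16 hours before the ATP read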
Starred values were filed as active, the others as inactive.

SMILES	MT1-MMP act inh	CendR NRP1 mod	SKN-1 block	hiPSC survival
COc1ccc(OCCSc2nnc(-c3cccnc3)n2N)cc1	2.7	-5.3	11.5	-0.3
CN1CCN(C(=O)/C=C/c2cccc(Cl)c2)CC1	-0.3	25.4*	4.5	0.1
Cc1cc(N)c(C)c([N+](=O)[O-])c1C	2.2	30.9*	-1.0	0.3
CC1CC2(CCCC2)Nc2ccc(F)cc21 (stereo not drawn)	7.3	9.8	4.3	1.2
Cc1onc(C(=O)N2CCC(Cc3ccccc3)CC2)c1[N+](=O)[O-]	-6.3	-4.0	10.1	0.5
Cc1cc(=O)n2nc(N3CCCC(C(=O)N4CCOCC4)C3)sc2n1 (stereo not drawn)	-7.9	44.4*	6.1	-0.1
CC(C)=CCNc1ncnc2c1c(C#N)cn2C1OC(CO)C(O)C1O (stereo not drawn)	-2.3	26.2*	14.5	-2.3
N#C/C(=C\c1ccc([N+](=O)[O-])o1)C(=O)Nc1ccc(F)cc1	-25.6	-128.8	35.4*	2.1
OC(CNC1CCCC1)COc1ccc(-c2ccccc2)cc1 (stereo not drawn)	-2.8	-6.3	43.4*	-0.1
Cc1ccc2c(c1)CCCN2S(=O)(=O)c1cccc(C(=O)Nc2ccccc2C(=O)O)c1	6.3	-9.6	-11.7	-0.5
Cc1ccc(S(=O)(=O)NC(=O)Nc2ccccc2F)cc1	0.8	6.0	-1.7	-2.1
O=C(c1ccc(S(=O)(=O)NCc2ccco2)cc1)N1CCN(Cc2ccc3c(c2)OCO3)CC1	0.0	-1.4	-0.2	-0.3
OCCNc1ncnc2ccc(Br)cc12	-2.4	44.2*	-20.6	-2.0
COc1ccccc1N(CC(=O)N1CCc2ccccc2C1)S(C)(=O)=O	0.0	24.8*	7.2	1.6
CC(=O)NC(Cc1ccc(F)cc1)C(=O)NC1CCN(c2nnnn2-c2ccccc2)CC1 (stereo not drawn)	4.9	1.3	10.6	-2.8
O=C(CN(Cc1ccco1)C(=O)CNS(=O)(=O)c1ccc(Cl)cc1)NC1CCCCC1	-5.3	-4.0	37.5*	-4.3
CCOc1ccc2nc3cc(N=Nc4ccc(N)nc4N)ccc3c(N)c2c1	4.0	50.1*	14.3	-3.0
COc1ccccc1N1CCN(C(=O)COc2cccc3ccccc23)CC1	0.3	31.4*	10.1	1.2
COc1ccc(NC(=O)NC(C(F)(F)F)C(F)(F)F)cc1	-0.6	0.6	43.1*	1.5
CCOC(=O)/C=C/COc1ccccc1[N+](=O)[O-]	-4.4	28.4*	-7.0	-0.1
CC1CCCCC1N1CN=C(Nc2nc3ccccc3s2)NC1 (stereo not drawn)	7.1	-3.5	56.3*	0.9
CCn1c(SCC(=O)Nc2cc(C)on2)nnc1-c1ccncc1	9.2	2.1	4.9	0.7
COc1cc2c(cc1OC)C(=O)C(c1ccc3c(c1)OCO3)CC2 (stereo not drawn)	-3.4	2.9	18.7	0.1
Nc1ccn(CC(=O)NCc2ccccn2)c(=O)n1	2.8	0.0	16.9	1.4
Fc1ccc(SCCc2ccccn2)cc1	5.8	-6.7	7.1	0.2
SMILES	MT1-MMP act inh	CendR NRP1 mod	SKN-1 block	hiPSC survival
Cc1ccc(N=C2NC(=O)/C(=C\c3ccc(C)s3)S2)cc1	-10.5	-37.1	37.8*	0.1
CCC1(CC)NC(=O)N(CC(=O)OCC(=O)Nc2ccc(F)c(F)c2F)C1=O	2.4	0.9	-5.8	-0.2
CN(C)c1ccc(C(=O)c2ccc(O)cc2O)cc1	-1.9	-95.3	10.9	-1.0
c1ccc(Cn2cc(CSc3ccccc3)nn2)cc1	3.5	28.0*	5.7	1.5
CCC(=O)Nc1ccc(Cl)c(NC(=S)NC(=O)COc2ccccc2)c1	4.6	5.7	-9.6	0.1
O=C1CC(c2ccc(Cl)cc2)CC(O)=C1C=NCCO (stereo not drawn)	4.6	16.2*	20.2	-0.5
Nc1ccn([C@@H]2O[C@H](C(=O)NCCc3ccc(F)cc3)[C@@H](O)[C@H]2O)c(=O)n1	2.2	0.5	-6.9	4.1
Nc1ccn(CC(=O)NCCNc2ccc([N+](=O)[O-])cn2)c(=O)n1	1.9	27.7*	-11.0	3.3
CC(=O)c1ccc(OCC(=O)Nc2nnc(C3CC3)s2)cc1	1.9	29.0*	-16.2	0.4
Brc1ccc(N/N=C(/N=Nc2nn[nH]n2)c2ccccc2)cc1	17.8	41.7*	-6.4	-1.4
O=C1CC(N2CCN(Cc3ccc4c(c3)OCO4)CC2)C(=O)N1c1cccc(Cl)c1 (stereo not drawn)	3.1	37.1*	0.8	-0.9
CCCCOc1ccc(C(C)NC(=O)CCS(=O)(=O)Cc2ccccc2Cl)cc1 (stereo not drawn)	2.5	19.9	6.3	1.8
C=C(C)COc1ccc(-c2[nH]ncc2-c2ccccc2)c(O)c1	4.0	25.3*	-7.8	-2.4
Cc1ccc(NC(=O)C2COc3ccccc3O2)cc1 (stereo not drawn)	-0.3	23.6	1.9	-0.5
Cc1ccc(-c2csc(NC(=O)c3ccc(C)o3)n2)cc1	-0.3	8.5	12.1	3.5
Cc1ccccc1Nc1nc(N)nc(CN2C(=O)NC3(CCCCC3C)C2=O)n1 (stereo not drawn)	7.9	6.6	17.9	-1.7
CCN(CC)CCC(c1cc(OC)c(OC)c(OC)c1)c1c(OC)cc(OC)c2c(C)cc(=O)oc12 (stereo not drawn)	-2.4	8.2	39.9*	-2.3
ON=C1CCCC2CCCCC12 (stereo not drawn)	0.3	4.7	15.0	0.6
CC(NC(=O)[C@H](C)NC(=O)N1CCn2c1nc1ccccc12)c1ccccc1 (stereo partly drawn)	-0.1	23.9*	0.1	-0.1
CCc1cc(C(=O)OC)c(NC(=O)c2cc(Br)cs2)s1	-2.3	6.2	8.5	6.7
Cc1ccc(-c2csc(NC(=O)c3ccno3)n2)cc1	-2.5	-20.4	37.4*	-0.3
O=C(O)c1ccc(CSC2CCCCC2)cc1	-2.5	22.1*	13.0	-0.7
CS(=O)(=O)N1CCN(c2ccccc2NC(=O)Cc2ccccc2)CC1	-7.1	-6.6	5.6	-2.6
Cc1cccc(N=C2NC(=O)/C(=C/c3cccn3C)S2)c1C	-31.4	-75.3	40.7*	-0.1
O=C(CN1CCN(Cc2ccccc2)CC1)NCCNc1ccc([N+](=O)[O-])cn1	-8.5	8.8	9.7	-0.7
SMILES	MT1-MMP act inh	CendR NRP1 mod	SKN-1 block	hiPSC survival
COc1ccccc1NC(=O)c1ccccc1Oc1ccccc1	-5.1	26.5*	1.3	-0.4
O=C(Nc1ccc2c(c1)OCO2)C1CCN(S(=O)(=O)Cc2ccccc2)CC1	-2.9	3.3	7.2	-3.2
C[C@H](CO)N1C[C@H](C)[C@@H](CN(C)C(=O)Nc2ccc3c(c2)OCO3)Oc2ccc(NS(=O)(=O)c3ccc(F)cc3)cc2C1=O	0.6	7.9	-4.4	-0.2
CC(C)C[C@H](NC(=O)C1CCN(C(=O)[C@H](Cc2ccccc2)NC(=O)OC(C)(C)C)CC1)C(=O)O	-2.5	0.0	-4.1	0.8
Oc1cccc(Nc2c3ccccc3nc3ccccc23)c1	-10.9	8.6	35.6*	-0.4
COc1ccccc1-n1c(SCC(N)=O)nnc1-c1ccc(S(=O)(=O)N2CCCCC2)cc1	-5.0	-0.1	6.4	0.9
Cc1cccc(C)c1NC(=O)C1(C)CCC(=O)N1C1CCN(Cc2ccccc2)CC1 (stereo not drawn)	-0.7	20.7*	3.6	-0.6
